LMPTP block = blocks human LMPTP phosphatase; inhibition, % at 20 µM; AID 651560; recombinant LMPTP-A, OMFP fluorogenic substrate, fluorescence intensity; P24666; 360,000 compounds, 0.22% hits;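 active means compounds that cut the enzyme signal by at least half of the control window in the single-dose screen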;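 further: plate controls were DMSO wells with enzyme plus substrate for no effect and substrate without enzyme for full effect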
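Assay system: LMPTP-A phosphatase enzyme | Input: 0.625 nM enzyme | Also added: Fluorogenic phosphatase substrate OMFP at 400 µM final | Compound dosing: One test concentration per compound, 20 µM, with 3% DMSO overall | Schedule: 50 min enzyme reaction at room temperature, protected from light | Signal: Fluorescence intensity | Benchmarks: no-enzyme and uninhibited controls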
SUMO1-SIM PPI = alters human SUMO1 binding to SIM partners. P63165. SUMO1 binding to a labelled peptide, TR-FRET, 1 h. inhibition, % at 20 µM. 360,000 compounds, 0.33% hits; in the data active means inhibition above about 37%
STEP inh = blocks human striatal-enriched tyrosine phosphatase | recombinant STEP, OMFP fluorogenic substrate, fluorescence | inhibition, % at 20 µM | 360,000 compounds, 0.25% hits;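 active means inhibition at 20 µM, scaled per plate between control wells, above about 37%, limit read from the data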;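 further: 0% = DMSO with enzyme and substrate and 100% = substrate only without enzyme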
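Assay system: isolated STEP enzyme. Buffer or medium: pH 6.0 Bis-Tris with DTT and Tween 20. Also added: fluorogenic phosphatase substrate OMFP at 25 µM final. Dosing: 20 µM, 1% DMSO. Timing: 20 min reaction, room temperature, in the dark. Measured by: fluorescence intensity, excitation 480 nm, emission 540 nm. Evaluation: normalized % inhibition.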
F508del corr = CFTR F508del correction in bronchial cells | CFBE cells, YFP halide quenching; stimulated with forskolin plus potentiator P3; % fluorescence drop versus neutral controls | activity (quench increase), % at 7.58 µM | 350,000 compounds, 0.36% hits;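 active means mean added fluorescence quench of at least 8% versus neutral control, with both replicates also reaching 8%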;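 further: cells transiently co-express mutant CFTR-F508del with the halide-sensitive YFP; corrector assay measuring rescue of mutant channel to the surface after 24 h compound exposure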
DNMT1 inh = inhibitors of human DNMT1. DNMT1 molecular beacon, Hinp1I cleavage, fluorescence. inhibition (reported as % activation of signal), % at 10 µM. 360,000 compounds, 0.83% hits. AID 588458; in the data active means inhibition above about 50%
Scp-1 inhibitor = blocks human Scp-1 phosphatase activity; Recombinant Scp1, phosphopeptide, malachite green phosphate absorbance; AID 493091; inhibition, % at 20 µM; 340,000 compounds, 0.88% hits; Q9GZU7;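 active means inhibition above about 50% at 20 µM, limit read from the data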;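 further: plate controls were DMSO wells with enzyme for no effect and wells lacking enzyme for full effect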
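Test system – truncated SCP-1 phosphatase (76-261aa) · Reagent – Phosphorylated 17-residue peptide substrate · Incubation – 45 min room-temperature reaction, 5 min colour, 30 min stabiliser · Detection – colorimetric phosphate reagent with accelerator and stabiliser, absorbance at 630 nm · Measure – % inhibition at 20 µM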
Active calls of the source: *; ? = inconclusive; . = not tested or not shown. Only some compounds are listed: those with a hit (about 1.6% of all), similar ones and a draw of the others.

SMILES | LMPTP block | SUMO1-SIM PPI | STEP inh | F508del corr | DNMT1 inh | Scp-1 inhibitor
Nc1ncnc2c1ncn2[C@@H]1O[C@H](C(=O)NS(=O)(=O)c2cccc(F)c2)[C@@H](O)[C@H]1O | -2.4 | 0.3 | -2.9 | -0.9 | 2.5 | .
COc1ccccc1CNc1nc(NCc2cnc(C)cn2)c2sccc2n1 | 79.9* | 2.4 | -0.3 | -0.1 | 3.4 | .
Cc1ccc2oc(-c3cccc(NC(=S)NC(=O)c4cccs4)c3)nc2c1 | -1.8 | -1.5 | -0.5 | -1.7 | 6.3 | -4.2
Cc1cccc(N2CCN(C(=O)c3ccc4[nH]c(C)c(C)c4c3)CC2)c1C | 2.6 | 7.7 | 0.3 | 10.7* | -7.8 | -6.8
COc1ccc(S(=O)(=O)Nc2ccc3c(c2)C(=O)N([C@H](C)CO)C[C@H](C)[C@H](CN(C)Cc2ccc4c(c2)OCO4)O3)cc1 | . | . | . | 2.7 | . | .
C[C@H](CO)N1C[C@H](C)[C@H](CN(C)C(=O)Nc2ccccc2)Oc2c(NC(=O)NC3CCCCC3)cccc2C1=O | . | . | . | 0.3 | . | .
CCCN(CCC)C1=CC(=[N+]2CCCC2)CC(C)(C)C1 | -1.7 | -0.3 | -1.0 | ? | 16.6 | 76.9*
COc1ccc(S(=O)(=O)N(C)C[C@@H]2Oc3ccc(NC(=O)CCCCCC(=O)Nc4ccccc4N)cc3C(=O)N([C@@H](C)CO)C[C@@H]2C)cc1 | . | . | . | 2.1 | . | .
COc1ccc(C(=O)NCC(=O)OCC(=O)c2ccccc2Br)cc1OC | -1.2 | 3.5 | 0.4 | -2.1 | -1.1 | .
CO[C@@H]1CN(C)C(=O)c2cc(NC(=O)c3cc(C)on3)ccc2OC[C@H](C)NC[C@H]1C | . | . | . | -3.2 | . | .
Cc1ccc(-c2nc(CSCC(=O)Nc3cc(C)on3)c(C)o2)cc1 | -1.7 | 3.2 | 1.3 | 8.4* | -1.3 | -9.8
Cc1ccccc1Nc1cc(C)c2c(O)cccc2n1 | 66.7* | -0.4 | -1.1 | -1.6 | -0.2 | -16.1
O=C(COC(=O)/C=C/c1ccco1)Nc1ccccc1 | 13.8 | -10.6 | 0.0 | -1.6 | 25.4 | 46.5
CNC(=O)C[C@@H]1CC[C@@H]2[C@@H](COc3ccc(NC(=O)C(C)C)cc3C(=O)N2C)O1 | . | . | . | -2.7 | . | .
Nc1nc(SCc2ccccc2)c2ncn(C3OC(CO)C(O)C3O)c2n1 (stereo unspecified) | -1.1 | 1.8 | -1.2 | 2.8 | -3.6 | -6.7
O=C(Nc1cc(F)ccc1F)N1CC(=O)N2[C@H](CO)[C@H](c3ccc(-c4ccc(F)cc4)cc3)[C@@H]2C1 | . | . | . | -0.9 | . | .
CN(C)S(=O)(=O)c1ccc(NC(=S)NC(=O)C2CCC2)cc1 | 0.8 | 5.6 | 1.3 | -0.6 | -2.0 | 7.0
O=C(Nc1ccc2nc(-c3cccs3)[nH]c2c1)c1cccs1 | 0.3 | 4.3 | 1.8 | . | -2.0 | 0.0
CC(C)Oc1ccc(C(=O)Nc2ccc(N3CCCC3)cc2)cc1 | 5.1 | -33.9 | -4.1 | . | 53.0* | 3.1
CCCCCCCCCC[n+]1cccc2c3ccccc3ccc21 | 4.6 | -23.3 | 7.5 | -7.9 | 12.9 | 65.4*
CCC(=O)N1CC(=O)N2[C@@H](CO)[C@H](c3ccc(C#CCc4ccccc4)cc3)[C@@H]2C1 | . | . | . | 0.8 | . | .
CC(=O)C1CCC2C3CC=C4CC(SC(=N)N)CCC4(C)C3CCC12C (stereo unspecified) | 62.7* | -54.1 | 4.7 | 3.2 | 4.7 | 17.0
C=C1c2cccc(O)c2C(O)=C2C(=O)[C@]3(O)C(O)=C(C(N)=O)C(=O)[C@@H](N(C)C)[C@@H]3[C@@H](O)[C@H]12 | 87.9* | 72.0* | 25.4 | 1.6 | 90.3* | 39.3
CC(C)(C)c1ccc(/C=C/C(=O)c2ccc(NC3=NCCCS3)cc2)cc1 | 3.3 | 1.4 | 5.8 | 8.3* | 18.0 | 5.8
C[C@@H]1CN([C@@H](C)CO)C(=O)Cc2cc(NC(=O)Cc3cn(C)c4ccccc34)ccc2O[C@H]1CN(C)C(=O)Nc1cccc2ccccc12 | . | . | . | -4.2 | . | .
SMILES | LMPTP block | SUMO1-SIM PPI | STEP inh | F508del corr | DNMT1 inh | Scp-1 inhibitor
C[C@@H]1CCCCO[C@@H](CN(C)C(=O)Nc2ccccc2)[C@H](C)CN([C@@H](C)CO)C(=O)c2cc(NC(=O)C3CCCCC3)ccc2O1 | . | . | . | 1.1 | . | .
COc1cc2c(O)cc(C(=O)O)c(-c3cc(OC)c(OC)c(OC)c3)c2cc1OC | -1.3 | 3.3 | -0.6 | -1.6 | 0.9 | -2.2
C[C@@H]1CN([C@@H](C)CO)C(=O)c2cc(NS(=O)(=O)c3cn(C)cn3)ccc2O[C@H]1CN(C)S(=O)(=O)c1cccs1 | . | . | . | -1.3 | . | .
O=C(O)c1ccc(-c2cccc([N+](=O)[O-])c2)o1 | -3.3 | -18.1 | -3.0 | -0.2 | 0.4 | -9.0
Cc1ccccc1C(=O)N1CCC(C(=O)N(CC(C)C)c2c(N)n(CC(C)C)c(=O)[nH]c2=O)CC1 | -0.5 | 0.6 | -2.1 | 0.3 | 1.6 | 4.7
COc1ccc(/C=C/C(=O)NCC(=O)N/N=C(/CCC(=O)O)c2ccccc2)cc1 | -0.5 | -7.3 | -2.7 | -0.2 | 1.2 | -2.5
CCCC#Cc1ccc([C@H]2[C@H]3CN(C(=O)Nc4ccccc4F)CC(=O)N3[C@H]2CO)cc1 | . | . | . | -0.8 | . | .
CCS(=O)(=O)N1CCC2(CC1)CN(C(=O)Nc1cccc(F)c1)[C@@H](CO)c1c2c2ccc(OC)cc2n1C | . | . | . | 0.3 | . | .
COc1ccc(/C=N\NC(=O)c2cc3c(ccc4ccccc43)o2)cc1O | 3.4 | 67.9* | 6.6 | 0.4 | -5.6 | 20.0
Cc1nn(C2CCS(=O)(=O)C2)c2nc(C3CC3)cc(C(=O)Nc3cccc(C#N)c3)c12 (stereo unspecified) | -0.1 | -0.9 | 2.1 | 8.7* | 1.0 | -4.9
O=C(N/N=C/c1c(O)ccc2ccccc12)C(=O)N1CCCC1 | -0.8 | -11.3 | -1.9 | 12.9* | 2.0 | .
CO[C@@H]1CN(C)C(=O)c2cc(NC(=O)Nc3cccc(Cl)c3)ccc2OC[C@H](C)N(C)C[C@H]1C | . | . | . | -1.2 | . | .
Cc1cc(NC(=O)CSCc2nc(-c3cccc(F)c3)oc2C)no1 | -0.8 | 0.4 | -3.4 | 0.8 | -3.9 | -2.8
Nc1ncnc2oc(-c3ccco3)c(-c3ccco3)c12 | 61.2* | 31.2 | 29.7 | . | 93.3* | 65.9*
C#CCn1cc(C=C2C(=O)c3ccccc3C2=O)c2ccccc21 | 6.3 | -12.0 | -5.0 | 0.1 | 59.6* | -3.9
Cc1ccc(S(=O)(=O)Nc2ccc3c(c2)C(=O)N([C@@H](C)CO)C[C@@H](C)[C@@H](CN(C)S(=O)(=O)c2ccccc2)OCCCC[C@H](C)O3)cc1 | 1.5 | 43.5* | 5.3 | -1.2 | -13.3 | .
O=C(Nc1ccc2c(c1)[C@H]1C[C@H](CC(=O)N3CCCCC3)O[C@@H](CO)[C@H]1O2)c1cccnc1 | . | . | . | 1.4 | . | .
O=C(OCC(=O)N1CCCC1)c1cccc(Br)c1 | -1.6 | 67.2* | -1.5 | -1.6 | 3.3 | 1.8
O=C(C[C@@H]1C[C@@H]2c3cc(NC(=O)NC4CCCC4)ccc3O[C@@H]2[C@H](CO)O1)NCc1ccccn1 | . | . | . | 0.0 | . | .
O=C(CSc1nc2ccccc2[nH]1)N1CCCCC1 | -0.9 | -2.3 | 0.4 | . | 4.7 | 6.0
O=C(COC(=O)C1CCC1)Nc1cc(S(=O)(=O)N2CCOCC2)ccc1Cl | -0.1 | 1.4 | -2.3 | 12.6* | -4.9 | .
Nc1ccccc1C(=O)N1O[C@@H]2C=C[C@H]1C2 | 0.9 | 0.9 | -3.0 | 8.6* | 0.0 | -4.0

Source: PubChem BioAssay (several laboratories)
